Experimental data: article PMC6287472 (International Journal for Parasitology: Drugs and Drug …, 2018)
“Also recorded” adds a separate entry of the source. Counter-ions that a name gives are not always drawn. Like-named read-outs stand apart in the source and are kept apart here.

Assays:
Sm.5HTRL [1] = target: T1, Sm.5HTRL (Schistosoma mansoni, UniProt A0A173FEI8); experiment: Sm.5HTRL cAMP luminescence; type: cell-based; conditions: for Emax: read-out: Sm.5HTRL Emax (normalized to 5-HT)
T1 sequence (A0A173FEI8 1-547): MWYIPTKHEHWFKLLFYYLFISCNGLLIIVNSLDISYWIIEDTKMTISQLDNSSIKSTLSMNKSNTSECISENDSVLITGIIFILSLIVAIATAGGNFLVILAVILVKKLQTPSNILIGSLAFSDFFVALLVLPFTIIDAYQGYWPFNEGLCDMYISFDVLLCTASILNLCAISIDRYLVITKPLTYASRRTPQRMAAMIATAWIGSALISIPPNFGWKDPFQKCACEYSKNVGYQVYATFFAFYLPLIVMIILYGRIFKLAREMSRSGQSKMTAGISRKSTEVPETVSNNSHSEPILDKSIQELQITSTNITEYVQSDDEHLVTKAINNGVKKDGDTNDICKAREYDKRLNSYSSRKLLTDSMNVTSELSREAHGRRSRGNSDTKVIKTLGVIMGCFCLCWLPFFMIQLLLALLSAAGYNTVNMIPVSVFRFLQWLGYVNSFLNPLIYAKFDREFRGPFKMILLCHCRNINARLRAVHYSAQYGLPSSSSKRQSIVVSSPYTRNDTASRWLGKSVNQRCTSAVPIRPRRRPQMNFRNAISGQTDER
Summary of the method: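 HEK-293 cells stably carrying the GloSensor-22F cAMP reporter and codon-optimised Sm.5HTRL (pcDNA3.1), selected with hygromycin (200 μg/mL) and G418 (400 μg/mL), plated 2.5x10^4 cells/well the day before. Assay buffer was HBSS/HEPES (20 mM, pH 7.4), 0.1% BSA, D-luciferin 1 mg/mL. Cells were equilibrated 1 h at room temperature, then IBMX 200 μM for 30 min. Luminescence was read 45 min after test compound; Emax was taken relative to 5-HT.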

adult S. mansoni [2] = experiment: Adult schistosome mobility assay, agonist; parameters: species or system Schistosoma mansoni; conditions: adult male worms ex vivo; for increase in worm movement: 5 min incubation
Summary of the method: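 Adult worms came from female Swiss Webster mice 49 days after infection with NMRI-strain cercariae. They were washed in RPMI 1640 with HEPES 25 mM, 5% heat-inactivated FBS and pen-strep, then cultured overnight at 37 °C/5% CO2. Males (4–5/well, 3 mL) were exposed to test compound for 5 min. Movement was filmed for 1 min at 4 frames/s and quantified by image analysis; mean ± standard error, ≥3 independent experiments.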

human 5-HT7 receptor = conditions: cited from earlier work
[3] = tested on: mammalian 5-HT7 receptors; conditions: cited from earlier work
Sm.5HTRL [4] = target: T1, Sm.5HTRL; experiment: Sm.5HTRL cAMP luminescence; type: cell-based; conditions: for antagonist activity at Sm.5HTRL (in words): inhibition of 5-HT response, test compound up to 50 μM
Summary of the method: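 Sm.5HTRL/GloSensor-22F stable HEK-293 cells, 2.5x10^4/well, in HBSS/HEPES (20 mM, pH 7.4), 0.1% BSA, 1 mg/mL D-luciferin. After 1 h at room temperature, IBMX 200 μM was added for 30 min. Test compound was added and read 45 min, then 500 nM serotonin was added and luminescence read another 45 min. IC50 came from concentration-inhibition curves; Ki was estimated by Cheng-Prusoff.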

Sm.5HTRL [5] = target: T1, Sm.5HTRL; conditions: ref Chan et al., cited from earlier work
adult S. mansoni [6] = conditions: previous work; ref Chan et al., 2016c; cited from earlier work
adult S. mansoni [7] = experiment: Adult schistosome mobility assay, antagonist; parameters: species or system Schistosoma mansoni; conditions: for inhibition of 5-HT evoked movement (in words): concentrations as high as 50 μM, serotonin 200 μM; for concentration inhibiting 5-HT evoked movement: 1 h incubation, then serotonin 200 μM
Summary of the method: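 Adult worms were recovered 49 days after cercarial infection of female Swiss Webster mice (NMRI strain parasite). They were kept overnight at 37 °C/5% CO2 in RPMI 1640 with HEPES 25 mM, 5% heat-inactivated FBS and pen-strep. Males (4–5/well) were incubated 1 h in test compound, then serotonin 200 μM was added. One-minute videos at 4 frames/s were analysed for movement; mean ± standard error, ≥3 independent experiments.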

[8] = tested on: HEK-293 cells expressing the GloSensor-22F reporter alone; experiment: Counter-screen on parental GloSensor-22F cell line lacking Sm.5HTRL; type: cell-based; conditions: agonists at 10 μM
Summary of the method: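 Counter-screen used HEK-293 cells stably expressing the GloSensor-22F cAMP reporter without Sm.5HTRL, plated 2.5x10^4 cells/well the day before. Assay buffer was HBSS/HEPES (20 mM, pH 7.4), 0.1% BSA, 1 mg/mL D-luciferin. Cells were equilibrated 1 h at room temperature, then IBMX 200 μM added for 30 min. Test compound was added and luminescence read for 45 min.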

Sm.5HTRL [9] = target: T1, Sm.5HTRL; conditions: ref Chan et al., 2018; cited from earlier work
[10] = ref Bard et al., 1993, Shen et al.
[11] = pKi, estimated using the Cheng-Prusoff equation, inhibition of 500 nM 5-HT

NCCc1c[nH]c2ccc(Br)cc12 [5-Bromotryptamine]
agonist activity at Sm.5HTRL (in words) (Sm.5HTRL [1]): partial agonist activity

NCCc1c[nH]c2ccc(C(N)=O)cc12 [5-Carboxamidotryptamine]
agonist activity at Sm.5HTRL (in words) (Sm.5HTRL [1]; listed as 5-CT): inactive
effect on worm movement (in words) (adult S. mansoni [2]): did not stimulate movement
activity at human 5-HT7 receptor (in words) (human 5-HT7 receptor; ref Plassat et al., 1993): full agonists
activity at mammalian 5-HT7 receptors (in words) [3, 10]: potent full agonists

C=CCN(CC=C)CCc1c[nH]c2ccc(OC)cc12 [5-MeO-DALT, N,N-diallyl-5-methoxytryptamine]
agonist activity at Sm.5HTRL (in words) (Sm.5HTRL [1]): inactive

COc1ccc2[nH]cc(CCN(C)C)c2c1 [5-MeO-DMT, 5-methoxy-N,N-dimethyltryptamine]
agonist activity at Sm.5HTRL (in words) (Sm.5HTRL [1]): inactive

COc1ccc2[nH]cc(CCN)c2c1 [5-methoxytryptamine]
agonist activity at Sm.5HTRL (in words) (Sm.5HTRL [1]; listed as 5-MeOT): inactive; also recorded: did not potently activate
effect on worm movement (in words) (adult S. mansoni [2]): stimulated movement
effect on worm movement (in words) (adult S. mansoni [2]; listed as 5-MeOT): potently stimulated movement
activity at human 5-HT7 receptor (in words) (human 5-HT7 receptor; ref Plassat et al., 1993): full agonists
activity at mammalian 5-HT7 receptors (in words) [3, 10]: potent full agonists

Cc1ccc2[nH]cc(CCN)c2c1 [5-methyltryptamine]
agonist activity at Sm.5HTRL (in words) (Sm.5HTRL [1]): partial agonist activity
effect on worm movement (in words) (adult S. mansoni [2]): stimulated movement, but only at high concentrations in the hundreds of micromolar

CCCN1CCc2cccc3c2[C@H]1Cc1ccc2c(c1-3)OCO2 [(-)-MDO-NPA hydrochloride]
Ki (Sm.5HTRL [4]; [11]): 100 nM

COc1cc2c(cc1O)C[C@H]1c3c(cc(O)c(OC)c3-2)CCN1C [Boldine]
antagonist activity at Sm.5HTRL (in words) (Sm.5HTRL [4]): potent antagonists
activity at Sm.5HTRL (in words) (Sm.5HTRL [5]; 2016a): Sm.5HTRL antagonists

CN(C)CCc1c[nH]c2ccc(O)cc12 [Bufotenine]
EC50 (Sm.5HTRL [1]): 2400 ± 200 nM
Emax (Sm.5HTRL [1]): 99 ± 34%

COc1ccc2c(c1OC)CN1CCc3cc4c(cc3[C@@H]1C2)OCO4 [Canadine]
antagonist activity at Sm.5HTRL (in words) (Sm.5HTRL [4]): loss of activity; also recorded: inactive

COc1cc2c(cc1OC)C1Cc3ccc(OC)c(OC)c3CN1CC2 (centres unmarked) [D,L Rotundine]
Ki (Sm.5HTRL [4]): 63.1 nM
activity at Sm.5HTRL (in words) (Sm.5HTRL [5]; 2016c, listed as D/L-rotundine): antagonist
activity at Sm.5HTRL (in words) (Sm.5HTRL [5]; 2016c, listed as rotundine): potent antagonists
effect on movement of adult worms (in words) (adult S. mansoni [6]): inhibited movement of adult worms

COc1cc2c(cc1OC)[C@H]1Cc3ccc(OC)c(OC)c3CN1CC2 [D-Rotundine]
antagonist activity at Sm.5HTRL (in words) (Sm.5HTRL [4]): inactive
inhibition of 5-HT evoked movement (in words) (adult S. mansoni [7]): no inhibition

COc1cc2c(cc1OC)-c1c(OC)c(OC)cc3c1[C@H](C2)N(C)CC3 [D-glaucine]
antagonist activity at Sm.5HTRL (in words) (Sm.5HTRL [4]): potent antagonists
Ki (Sm.5HTRL [4]; [11]): 158 nM
activity at Sm.5HTRL (in words) (Sm.5HTRL [5]; 2016a): Sm.5HTRL antagonists

CN(C)CCc1c[nH]c2ccccc12 [DMT, N,N-Dimethyltryptamine]
agonist activity at Sm.5HTRL (in words) (Sm.5HTRL [1]): inactive
effect on worm movement (in words) (adult S. mansoni [2]): no effect on worm movement

COc1cc2cc3c4c(cc(OC)c(OC)c4c2cc1OC)CCN3C [Dehydroglaucine]
antagonist activity at Sm.5HTRL (in words) (Sm.5HTRL [4]): inactive

COc1cc2c3c(c1OC)-c1ccccc1C[C@H]3N(C)CC2 [L-Nuciferine]
antagonist activity at Sm.5HTRL (in words) (Sm.5HTRL [4]): potent antagonists
Ki (Sm.5HTRL [4]; [11]): 79.4 nM
activity at Sm.5HTRL (in words) (Sm.5HTRL [5]; 2016a): potent antagonists; also recorded: Sm.5HTRL antagonists

COc1cc2c(cc1OC)[C@@H]1Cc3ccc(OC)c(OC)c3CN1CC2 [L-Rotundine]
antagonist activity at Sm.5HTRL (in words) (Sm.5HTRL [4]): active
concentration inhibiting 5-HT evoked movement (adult S. mansoni [7]): ≥ 1 µM

COc1ccc(CC2c3cc(OC)c(OC)cc3CCN2C)cc1OC (centres unmarked) [Laudanosine]
antagonist activity at Sm.5HTRL (in words) (Sm.5HTRL [4]): None of these showed any inhibition

CNCCc1c[nH]c2ccccc12 [N-Methyltryptamine]
agonist activity at Sm.5HTRL (in words) (Sm.5HTRL [1]): inactive

CNCCc1c[nH]c2ccc(O)cc12 [N-methylserotonin]
EC50 (Sm.5HTRL [1]): 154 ± 11 nM
Emax (Sm.5HTRL [1]): 113 ± 28%
effect on worm movement (in words) (adult S. mansoni [2]): full agonist
increase in worm movement (adult S. mansoni [2]): 252 ± 9%
activity at mammalian 5-HT7 receptors (in words) ([3]; ref Powell et al., 2008): full agonist

COc1cc2c(cc1OC)-c1cc3ccc(OC)c(OC)c3c[n+]1CC2 [Palmatine]
antagonist activity at Sm.5HTRL (in words) (Sm.5HTRL [4]): inactive
inhibition of 5-HT evoked movement (in words) (adult S. mansoni [7]): no inhibition

COc1ccc(C(=O)c2nccc3cc(OC)c(OC)cc23)cc1OC [Papaveraldine]
antagonist activity at Sm.5HTRL (in words) (Sm.5HTRL [4]): None of these showed any inhibition

COc1ccc(Cc2nccc3cc(OC)c(OC)cc23)cc1OC [Papaverine]
antagonist activity at Sm.5HTRL (in words) (Sm.5HTRL [4]): None of these showed any inhibition

CC1CCN(CC[C@H]2CCCN2S(=O)(=O)c2cccc(O)c2)CC1 [SB-269970]
activity at Sm.5HTRL (in words) (Sm.5HTRL [5]; 2016c): inactive

NCCc1c[nH]c2ccc(O)cc12 [Serotonin]
EC50 (Sm.5HTRL [1]): 94 ± 18 nM
activity in cells expressing the GloSensor-22F reporter alone (in words) [8]: not observed
increase in worm movement (adult S. mansoni [2]): 224 ± 17%

c1cc2c(c3c1CC1c4cc5c(cc4CCN1C3)OCO5)OCO2 (centres unmarked) [Tetrahydrocoptisine]
antagonist activity at Sm.5HTRL (in words) (Sm.5HTRL [4]): loss of activity
antagonist activity at Sm.5HTRL (in words) (Sm.5HTRL [4]; listed as tetrahydrocopsitine): inactive

NCCc1c[nH]c2ccccc12 [Tryptamine]
agonist activity at Sm.5HTRL (in words) (Sm.5HTRL [1]): negligible activity

COc1cc2c3c(c1O)-c1ccccc1CC3N(C)CC2 (centres unmarked) [compound 785177]
concentration inhibiting 5-HT evoked movement (adult S. mansoni [7]): 1 to 10 µM

COc1cc2c(cc1OC)CN1CCc3cc(OC)c(OC)cc3[C@@H]1C2 [d-Xylopinine]
antagonist activity at Sm.5HTRL (in words) (Sm.5HTRL [4]): decreased potency
times less potent than rotundine at Sm.5HTRL (Sm.5HTRL [4]; relative to rotundine): ~10

COc1cc2c3c(cc4ccccc4c3c1OC)N(C)CC2 [dehydronuciferine]
antagonist activity at Sm.5HTRL (in words) (Sm.5HTRL [4]): inactive

CN1C[C@H](C(=O)N[C@]2(C)O[C@@]3(O)[C@@H]4CCCN4C(=O)[C@H](Cc4ccccc4)N3C2=O)C=C2c3cccc4[nH]cc(c34)C[C@H]21 [ergotamine]
activity at Sm.5HTRL (in words) (Sm.5HTRL [9]): full agonist
activity at human 5-HT7 receptor (in words) (human 5-HT7 receptor; ref Wacker et al., 2013): potent antagonist

COc1cc2c3c(c1OC)-c1cc4c(cc1CC3N(C)CC2)OCO4 (centres unmarked) [nantenine]
antagonist activity at Sm.5HTRL (in words) (Sm.5HTRL [4]): potent antagonists
